# Reference: ChEMBL document CHEMBL5321212, “Design, synthesis, and evaluation of substituted alkylindoles that activate G protein-coupled receptors distinct from the cannabinoid CB1 and CB2 receptors” (Eur J Med Chem, 2023)
# Active and inactive are the calls of the source. No cut-off for these calls is given here.
# Key:
# Cell membrane [1] = test: Displacement of [3H]-WIN55212-2 from HEK293 cell membrane lacking CB1R and CB2R at 1 uM; format: subcellular; settings: Homo sapiens
# [2] = Displacement of [3H]-WIN55212-2 from HEK293 cell membrane lacking CB1R and CB2R assessed as inhibition constant; format: cell membranes, Homo sapiens
# How it was run: (§1)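 HEK293 membranes (P2 fractions from independent cultures) incubated with [³H]WIN55212-2 plus increasing concentrations of competitor; specific binding determined by filtration. Ki derived from competition curves, fitted as one or two sites (high and low affinity) where curves were biphasic. n = 3–8 independent membrane preparations, each run in triplicate.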
# Cell membrane [3] = test: Displacement of [3H]-WIN55212-2 from HEK293 cell membrane lacking CB1R and CB2R assessed as inhibition constant for lower affinity site; format: subcellular; settings: Homo sapiens; how it was run: as §1
# Cell membrane [4] = test: Displacement of [3H]-WIN55212-2 from HEK293 cell membrane lacking CB1R and CB2R assessed as inhibition constant for higher affinity site; format: subcellular; settings: Homo sapiens; how it was run: as §1
# [5] = (§2) Induction of [35S]GTPgammaS binding to HEK293 cell membrane lacking CB1R and CB2R by filtration assay; format: cell membranes, Homo sapiens
# How it was run: (§3)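 [³⁵S]GTPγS binding to HEK293 cell membranes stimulated by compound. Gi/o dependence tested by pretreating cultured cells with pertussis toxin (100 ng/ml, 20 h). Where stated, CB1R antagonist […] (1 μM) or CB2R antagonist SR144528 (1 μM) was present. Mean ± SEM of n = 3–4 experiments, each in triplicate.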
# HEK293 [6] = test: Induction of HA-tagged human CB1R internalization in HEK293 cells; format: functional, cell-based
# How it was run: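 HEK293 cells stably expressing HA-tagged human CB1R exposed to compound at 3 μM. Internalization measured and expressed as % of vehicle control. Antagonism tested with […] (1 μM). Positive control CP55940 (1 μM). Mean ± SEM of 3–5 independent experiments. One-way ANOVA with Bonferroni post-test.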
# HEK293 [7] = test: Induction of HA-tagged human CB2R internalization in HEK293 cells; format: functional, cell-based
# How it was run: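 HEK293 cells stably expressing HA-tagged human CB2R exposed to compound at 3 μM. Internalization measured and expressed as % of vehicle control. Antagonism tested with AM630 (1 μM). Positive control CP55940 (1 μM). Mean ± SEM of 3–5 independent experiments. One-way ANOVA with Bonferroni post-test.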
# HEK293 [8] = test: as §2; format: cell membranes; settings: Homo sapiens; how it was run: as §3
# HEK293 [9] = test: Induction of [35S]GTPgammaS binding to HEK293 cell membrane lacking CB1R and CB2R in presence of SR141716 by filtration assay; format: cell membranes; settings: Homo sapiens; how it was run: as §3
# Cell membrane [10] = test: Displacement of [3H]-WIN55212-2 from HEK293 cell membrane lacking CB1R and CB2R in presence of GTPgammaS by filtration assay; format: subcellular; settings: Homo sapiens
# How it was run: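 HEK293 membranes incubated with [³H]WIN55212-2 and test compound, with or without GTPγS (20 μM). Specific binding determined by filtration assay. Mean ± SEM of n = 3–4 experiments, each in triplicate.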
# HEK293 [11] = test: Induction of [35S]GTPgammaS binding to HEK293 cell membrane lacking CB1R and CB2R in presence of SR144528 by filtration assay; format: cell membranes; settings: Homo sapiens; how it was run: as §3
Compound,Ki [2],KiL (Cell membrane [3]),KiH (Cell membrane [4]),also measured
CCn1c(C)c(C(=O)c2ccc(OC)cc2)c2ccccc21,,,,Activity (Cell membrane [1]): inactive
Cc1ccc(C(=O)c2c(C)n(C3CC3)c3ccccc23)c2ccccc12,118 nM,,,
Cc1c(C(=O)c2cccc3ccccc23)c2cccc3c2n1[C@@H](CN1CCOCC1)CO3,,0.0072 µM,0.027 nM,
Cc1ccc(C(=O)c2c(C)n(CCN3CCOCC3)c3ccc(Cl)cc23)c2ccccc12,,2.3 µM,10 nM,
CCCn1c(C)c(C(=O)c2ccc(C)c3ccccc23)c2ccccc21,95 nM,,,
Cc1ccc(C(=O)c2c(C)n(CCN3CCOCC3)c3cnccc23)c2ccccc12,,2.1 µM,5.8 nM,
Cc1ccc(C(=O)c2c(C)n(CCN3CCOCC3)c3ncccc23)c2ccccc12,,0.382 µM,0.4 nM,EC50 [5]: 1.1 nM; Activity (HEK293 [6]): Active; Activity (HEK293 [7]): Active
Cc1ccc(C(=O)c2c(C)n(CCN3CCOCC3)c3ccccc23)c2ccccc12,,0.09 µM,0.8 nM,Activity (HEK293 [6]): Active; Activity (HEK293 [7]): Active
CC1=C(CCN2CCOCC2)c2ccccc2/C1=C\c1cccc2ccccc12,466 nM,,,Activity (HEK293 [8]): Active
Cc1c(C(=O)c2cccc3ccccc23)c2cccc3c2n1[C@H](CN1CCOCC1)CO3,,,,Activity (Cell membrane [1]): inactive
Cc1ccc(C(=O)c2c(C)n(C)c3ccccc23)c2ccccc12,,2.6 µM,0.8 nM,
CCCn1cc(C(=O)c2ccc(C)c3ccccc23)c2ccccc21,319 nM,,,
C1=C(CCN2CCOCC2)c2ccccc2/C1=C\c1cccc2ccccc12,437 nM,,,Activity (HEK293 [8]): Active
CC1=C(CCN2CCOCC2)c2ccccc2/C1=C/c1cccc2ccccc12,466 nM,,,
Cc1ccc(C(=O)c2c(C)n(CC(F)(F)F)c3ccccc23)c2ccccc12,1.8 nM,,,Activity (HEK293 [6]): inactive; Activity (HEK293 [7]): Active
Cn1cc(C(=O)N2CCCc3ccccc32)c2ccccc21,,,,Activity (Cell membrane [1]): inactive
CCn1cc(C(=O)c2ccc(C)c3ccccc23)c2ccccc21,102 nM,,,
Cc1ccc(C(=O)c2c(C(F)(F)F)n(CCN3CCOCC3)c3ccccc23)c2ccccc12,972 nM,,,
COc1ccc2c(C(=O)c3ccc(C)c4ccccc34)c(C)n(CCN3CCOCC3)c2c1,113 nM,,,EC50 [5]: 229 nM
COc1ccc2c(c1)c(C(=O)c1ccc(C)c3ccccc13)c(C)n2CCN1CCOCC1,,,,Activity (Cell membrane [1]): inactive
C1=C(CCN2CCOCC2)c2ccccc2/C1=C/c1cccc2ccccc12,3400 nM,,,
Cc1ccc(C(=O)c2c3n(c4ccccc24)CCCC3)c2ccccc12,,2.6 µM,5.5 nM,Activity (HEK293 [6]): Active; Activity (HEK293 [7]): Active
Cc1c(C(=O)c2cccc3ccccc23)c2ccccc2n1C,,1 µM,2.1 nM,
CCn1c(C)c(C(=O)c2ccc(C)c3ccccc23)c2ccccc21,,0.085 µM,1.5 nM,EC50 [5]: 5 nM; Activity (HEK293 [9]): Active; Activity (Cell membrane [10]): Active; Activity (HEK293 [6]): inactive; Activity (HEK293 [7]): Active; Activity (HEK293 [11]): Active
Cc1ccc(C(=O)c2c(C)n(CCN3CCOCC3)c3cc(Cl)ccc23)c2ccccc12,3.5 nM,,,EC50 [5]: 3.5 nM
Cc1ccc(C(=O)c2c(C)n(CCN3CCOCC3)c3cc(Cl)cc(Cl)c23)c2ccccc12,,,,Activity (Cell membrane [1]): inactive
